Screening data as filed in PubChem.
Shown are actives, neighbours in structure and some others; about 1.9% of the full set was active somewhere.
CHRM4 agonist – CHRM4 agonism in calcium assay; activation, % at 3 µM; CHO-K1 hM4/Gqi5, Fluo-8 calcium fluorescence; vehicle 0%, full acetylcholine response 100%; 0.14% of 360,000 active;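 active = activation above the run mean over all test wells plus 3 SD, cut at about 32% in these data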;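 also: peak over basal fluorescence ratio per well then scaled between controls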
Target sequence (P08173 whole entry, looked up): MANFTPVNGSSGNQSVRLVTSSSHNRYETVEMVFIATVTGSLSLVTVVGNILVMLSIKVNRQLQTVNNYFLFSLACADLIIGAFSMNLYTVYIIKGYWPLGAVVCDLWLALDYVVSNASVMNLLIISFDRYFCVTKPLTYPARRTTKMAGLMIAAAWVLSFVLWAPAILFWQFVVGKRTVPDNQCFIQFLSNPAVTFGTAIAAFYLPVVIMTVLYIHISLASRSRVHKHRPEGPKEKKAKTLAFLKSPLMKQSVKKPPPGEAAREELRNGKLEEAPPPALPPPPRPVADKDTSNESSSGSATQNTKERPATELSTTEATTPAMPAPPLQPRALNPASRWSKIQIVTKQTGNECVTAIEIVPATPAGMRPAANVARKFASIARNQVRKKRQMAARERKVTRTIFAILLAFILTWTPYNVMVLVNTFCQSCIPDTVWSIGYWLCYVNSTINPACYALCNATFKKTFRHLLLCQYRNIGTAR
M5 PAM – CHRM5 positive allosteric modulation. CHO-K1 hM5, Fluo-8 calcium, ACh EC20 PAM; 0% = ACh EC20, 100% = ACh EC100. activation, % at 3 µM. 0.3% of 360,000 active. AID 624038;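 active = activation above the run cutoff, the mean activation of all test compounds plus 3 SD, cut at about 18% in these data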
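Probe or stimulus: acetylcholine, EC20 level; Assay system: human M5 receptor in CHO-K1 cells; Schedule: compound preincubation 140 s before EC20 acetylcholine addition; Technique: intracellular calcium via Fluo-8 fluorescence; Dosing: single-point, 3 µM nominal; Read-out basis: percent activation from peak-over-basal fluorescence ratio, scaled EC20-to-EC100 acetylcholine; Repeats: one well per compound, no replicates.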
M4 antag – antagonists of human muscarinic M4 receptor (CHRM4). P08173. CHO-hM4 cells, ACh EC80, Fluo-8 calcium fluorescence. inhibition, % at 3 µM. 0.73% of 360,000 active. AID 624125;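 active = inhibition above its plate's cutoff, the mean inhibition of sample wells plus 3 SD, cut at about 27% in these data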
CHRM4 PAM – positive allosteric modulators of human muscarinic M4 receptor | P08173 | CHO-K1 hM4/Gqi5, Fluo-8 calcium fluorescence, ACh EC20; 0% = ACh EC20, 100% = maximal ACh | activation, % at 3 µM | 0.4% of 360,000 active;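 active = activation above its plate's cutoff, the mean activation of sample wells plus 3 SD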
CHRM5 antagonist – antagonists of human muscarinic M5 receptor (CHRM5); P08912; CHO-hM5 cells, Fluo-8 calcium fluorescence, ACh EC80; inhibition, % at 3 µM; 0.59% of 360,000 active; AID 624040;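 active = inhibition above a per-plate cutoff, the mean of that plate's test compounds plus 3 SD, cut at about 27% in these data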
M5 ag – agonists of human muscarinic M5 receptor (CHRM5). P08912. CHO-K1 hM5 cells, Fluo-8 calcium fluorescence; 0% DMSO wells, 100% maximal acetylcholine response. activation, % at 3 µM. 0.19% of 360,000 active;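 active = activation above the run's mean over test compounds plus 3 SD, cut at about 23% in these data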;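 also: signal is peak over basal fluorescence ratio across the kinetic read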
Each line names hits and unclear results; the compound was inactive in the other large screens; ! = repeats disagree.

O=C1CSC(=S)N1Nc1ccccc1	M5 ag 26
CC(=O)C[C@@H](O)CC(=O)[C@H]1OC(=O)CC/C=C\Cc2ccccc21	none
CCOc1ccc(-c2c(C(=O)N/N=C(\C)c3cccnc3)nnn2-c2nonc2N)cc1	M5 PAM 19.5
COc1cccc(S(=O)(=O)N(C)C[C@@H]2OCc3cn(nn3)CCCC(=O)N([C@@H](C)CO)C[C@H]2C)c1	none
O=C(OCCN1C(=O)c2cccc3c(N4CCOCC4)ccc(c23)C1=O)c1ccccc1Cl	M4 antag 40, CHRM5 antagonist 45
COc1ccc(NC(=O)c2ccc3c(c2)OCO3)cc1Cl	M5 PAM 28.9
COc1cccc(NC(=O)NNC(=O)C(C)Oc2ccc3ccccc3c2)c1 (stereo not given)	none
CCCNC(=O)C1(C)CCCN(Cc2cc(-c3ccccc3)nn2C)C1 (stereo not given)	none
CCOC(=O)Nc1nnc(Cc2ccc(Cl)c(Cl)c2)s1	CHRM4 PAM 22
Cc1onc(-c2ccccc2)c1C(=O)Nc1nnc(-c2ccncc2)s1	CHRM4 PAM 31.1
CCCCn1c(N)c(N(CCC(C)C)C(=O)CSc2nc3ccccc3n2C)c(=O)[nH]c1=O	M5 PAM 21.2
Cc1nc(-c2cccc(NC(=O)C3CCCCC3)c2)cs1	M5 PAM 26.0
Cc1nn(-c2ccccc2)c(C)c1NC(=O)COC(=O)c1cc(Br)ccc1O	M4 antag 31
O=C(CN1CCN(c2ccccc2F)CC1)c1c[nH]c2ccccc12	M5 PAM 20
COc1ccccc1NC(=O)CN1C(=O)COc2ccc(C)cc21	none
COc1cc(Cl)c(C)cc1NC(=O)c1ccc(NS(=O)(=O)c2ccc(F)c(F)c2)cc1	CHRM4 PAM 20.0
COc1ccc(OC)c2c1C(=O)C(Cl)=C(Cl)C2=O	M4 antag 60.5
COc1ccc(Cl)cc1N(CC(=O)NC(C)(C)C)S(=O)(=O)c1ccc(C)c([N+](=O)[O-])c1	CHRM4 PAM 22
COc1cccc(NC(=O)CN(C)CC(=O)NCc2ccco2)c1	none
N/C(=N\OC(=O)CSc1ccccc1)c1ccccn1	CHRM4 PAM 21.2
Cc1ccc(C(=O)OCN2C(=O)c3ccccc3C2=O)o1	CHRM4 PAM 22
O=C(NCCc1ccc(F)cc1)C1CCC(=O)N(CC2CCCCC2)C1 (stereo not given)	none
CCN1CCN(CC(=O)Nc2ccc(C(C)=O)cc2)CC1	none
Nc1ccn(C2OC(CO)C(O)C2F)c(=O)n1 (stereo not given)	none
CCc1ccc(OCC(=O)Nc2ccncc2)cc1	none
COc1ccc(-c2[nH]c(-c3ccc(C)cc3)nc2SCC(=O)NCc2ccco2)cc1OC	CHRM4 PAM 20.6
CC(C)N1CSC(=S)N(Cc2ccccc2)C1	M5 PAM 18.2
CC(C)C(N)c1csc(NC(=O)Nc2cccc(Cl)c2)n1 (stereo not given)	none
COC(C[C@@H]1O[C@H]1C(=O)COCc1ccccc1)OC	CHRM4 PAM 24.6
C[C@H](CO)N1C[C@H](C)[C@@H](CN(C)S(C)(=O)=O)Oc2ccc(NC(=O)Nc3ccccc3)cc2C1=O	M5 PAM 21.8
COc1ccc(OC)c(NC(=O)C2(C)CCN2C(=O)CC2CC2)c1 (stereo not given)	none
CC1CCCC(C)N1C(=O)CN1C(=O)C(C)(C)Oc2ccc(C(=O)NC3CCCCC3)cc21 (stereo not given)	none
CC1(C(=O)Nc2ccc(Cl)c(Cl)c2)CCN1C(=O)CCC1CCCC1 (stereo not given)	none
CCOC(=O)CC1=Nc2ccccc2NC(=O)C1	M4 antag 26.7
Cc1nc(N)sc1C(=O)N/N=C/c1cccnc1	M5 PAM 19.5
CCCCn1nnnc1C(c1ccccc1)N1CCN(C(=O)c2ccco2)CC1 (stereo not given)	none
CCc1ccc(NC(=O)Cn2cc([N+](=O)[O-])nc2C)cc1	M5 PAM 21
CCOc1ccc(NC(=O)CCn2c(=S)oc3ccccc32)cc1	CHRM4 PAM 27.4
COc1ccc(CN(CC2CCC(C(=O)O)CC2)C(=S)Nc2cc(C)cc(C)c2)cc1 (stereo not given)	CHRM4 PAM 19
Nc1nc(N2CCN(c3ccccn3)CC2)nc2ccccc12	M4 antag 27.5
Cc1cc(C)cc(CC(=O)N2CCC2(C)C(=O)NS(=O)(=O)c2ccccc2Cl)c1 (stereo not given)	none
O=S1(=O)CC(N2CC=CC2)CN1Cc1cn(Cc2cccc(C(F)(F)F)c2)nn1 (stereo not given)	none
CCCCNC(=O)C1c2ccccc2OCC(=O)N1Cc1ccccc1 (stereo not given)	CHRM4 PAM 22.7
CCn1cc(C(=O)NCCCOC)c(=O)c2cc(S(=O)(=O)N(C)C3CCCCC3)ccc21	none
Nc1ccc2nc(SCC(=O)Nc3ccc(N4CCOCC4)c(Cl)c3)sc2c1	CHRM5 antagonist 27.4
CCCC(=O)N1CCCC1(C)C(=O)NCc1ccc(SC)cc1 (stereo not given)	none
CC1CN(C(=O)CSc2nc(N)c(NC(=O)c3ccc(C(F)(F)F)cc3)c(=O)[nH]2)CC(C)O1 (stereo not given)	none
COc1ccc(C(CNC(=O)c2cccc(NS(=O)(=O)c3ccccc3)c2)N(C)C)cc1 (stereo not given)	M4 antag 30.6
CC1CCC(NC(=O)C2CCC(CNS(=O)(=O)c3ccc4c(c3)C(C)(C)C(=O)N4C)CC2)CC1 (stereo not given)	none
CCC1=C(OC(=O)N(CC)CC)N2C(=O)OC(=NCC3CC3)[C@]2(Cc2ccccc2)[C@H]2C1=CC[C@H]1C(=O)NC(=O)[C@H]12	none
Cn1ccc2c(/C=C/c3ccc(F)cc3)cc3c(c21)C1CCC3O1 (stereo not given)	none
COc1ccc(C(=O)NC(=S)Nc2ccc(N3CCN(C(C)=O)CC3)cc2)cc1[N+](=O)[O-]	none
COc1cc(NC(=O)CN2C(=O)C(c3ccccc3)=NC23CCCCCC3)cc(OC)c1	CHRM4 PAM 21
CC(O)Cc1cn([C@@H](CCCCN)C(=O)N2CCNCC2)nn1 (stereo not given in full)	none
O=C(C(=O)N1CCC(Cc2ccccc2)CC1)c1ccccc1	none
CCC1CCCCN1CCCNC(=O)c1cn(CC)c2ccc(S(=O)(=O)N3CCc4ccccc4C3)cc2c1=O (stereo not given)	M4 antag 31
CCN(CC)CCNC(=O)c1ccc(N)cc1	M4 antag 29.4
